According to ChEMBL document CHEMBL4699443, “Position of lipidation influences anticancer activity of Smac analogs” (Bioorg Med Chem Lett, 2019):
Non-standard residues stand in square brackets, D forms with d. Residues, ends and D or L forms follow the SMILES beside them. *: point of attachment. Pro(cis-4-OPh) = O=C(O)[C@@H]1C[C@H](Oc2ccccc2)CN1; Bip = N[C@@H](Cc1ccc(-c2ccccc2)cc1)C(=O)O; X2 = CCCCCCCCCCCCCCCCCCS(=O)(=O)CCN*; Tle = CC(C)(C)[C@H](N)C(=O)O; X1 = CCCCCCCCCCCCCCCCCCSCCN*; NMeA = CN[C@@H](C)C(=O)O

Experiments:
[1] = test system: BT-474; test: Antiproliferative activity against human BT-474 cells assessed as growth inhibition after 48 hrs by PrestoBlue dye based fluorescence assay; format: functional, cell-based; details: BT-474, 48 h
[2] = test system: MDA-MB-361; test: Antiproliferative activity against human MDA-MB-361 cells assessed as growth inhibition after 48 hrs by PrestoBlue dye based fluorescence assay; format: functional, cell-based; details: MDA-MB-361, 48 h
[3] = test system: KOPN-8; test: Antiproliferative activity against human KOPN-8 cells assessed as growth inhibition after 48 hrs by PrestoBlue dye based fluorescence assay; format: functional, cell-based; details: KOPN-8, 48 h
[4] = test system: HL-60; test: Antiproliferative activity against human HL60 cells assessed as growth inhibition after 48 hrs by PrestoBlue dye based fluorescence assay; format: functional, cell-based; details: HL-60, 48 h
[5] = test system: THP-1; test: Antiproliferative activity against human THP1 cells assessed as growth inhibition after 48 hrs by PrestoBlue dye based fluorescence assay; format: functional, cell-based; details: THP-1, 48 h
[6] = Antiproliferative activity against human M233 cells assessed as growth inhibition after 48 hrs by PrestoBlue dye based fluorescence assay; format: functional, cell-based; details: M233, 48 h
[7] = Antiproliferative activity against human M263 cells assessed as growth inhibition after 48 hrs by PrestoBlue dye based fluorescence assay; format: functional, cell-based; details: M263, 48 h
[8] = test system: PC-3; test: Antiproliferative activity against human PC-3 cells assessed as growth inhibition after 48 hrs by PrestoBlue dye based fluorescence assay; format: functional, cell-based; details: PC-3, 48 h
[9] = test system: T84; test: Antiproliferative activity against human T84 cells assessed as growth inhibition after 48 hrs by PrestoBlue dye based fluorescence assay; format: functional, cell-based; details: T84, 48 h
[10] = Antiproliferative activity against human UM-SCC-5 cells assessed as growth inhibition after 48 hrs by PrestoBlue dye based fluorescence assay; format: functional, cell-based; details: UM-SCC-5, 48 h
[11] = Antiproliferative activity against human UM-SCC-12 cells assessed as growth inhibition after 48 hrs by PrestoBlue dye based fluorescence assay; format: functional, cell-based; details: UM-SCC-12, 48 h
[12] = Antiproliferative activity against human UM-SCC-178 cells assessed as growth inhibition after 48 hrs by PrestoBlue dye based fluorescence assay; format: functional, cell-based; details: UM-SCC-178, 48 h
[13] = test system: KOPN-8; test: Induction of apoptosis in human KOPN8 cells assessed as viable cells at 10 uM after 24 hrs by AnnexinV/PI-staining based flow cytometry; format: functional; details: read-out: Activity
How it was run: (§1)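 KOPN-8 cells treated with 1 or 10 μM compound, alone or as an equimolar two-compound mixture. Cultured for a time course, then stained with annexin V and propidium iodide. Read by flow cytometry; populations gated by annexin V/PI staining, including annexin V+/PI+ double positives.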

[14] = test system: KOPN-8; test: Induction of apoptosis in human KOPN8 cells assessed as early apoptotic cells at 10 uM after 24 hrs by AnnexinV/PI-staining based flow cytometry; format: functional; how it was run: as §1
[15] = test system: KOPN-8; test: Induction of apoptosis in human KOPN8 cells assessed as late apoptotic cells at 10 uM after 24 hrs by AnnexinV/PI-staining based flow cytometry; format: functional; how it was run: as §1
[16] = test system: KOPN-8; test: Induction of apoptosis in human KOPN8 cells assessed as necrotic cells at 10 uM after 24 hrs by AnnexinV/PI-staining based flow cytometry; format: functional; how it was run: as §1
[17] = test system: KOPN-8; test: Induction of apoptosis in human KOPN8 cells assessed as viable cells at 10 uM after 48 hrs by AnnexinV/PI-staining based flow cytometry; format: functional; details: read-out: Activity; how it was run: as §1
[18] = test system: KOPN-8; test: Induction of apoptosis in human KOPN8 cells assessed as early apoptotic cells at 10 uM after 48 hrs by AnnexinV/PI-staining based flow cytometry; format: functional; how it was run: as §1
[19] = test system: KOPN-8; test: Induction of apoptosis in human KOPN8 cells assessed as late apoptotic cells at 10 uM after 48 hrs by AnnexinV/PI-staining based flow cytometry; format: functional; how it was run: as §1
[20] = test system: KOPN-8; test: Induction of apoptosis in human KOPN8 cells assessed as necrotic cells at 10 uM after 48 hrs by AnnexinV/PI-staining based flow cytometry; format: functional; how it was run: as §1
[21] = test system: KOPN-8; test: Induction of apoptosis in human KOPN8 cells assessed as viable cells at 10 uM after 72 hrs by AnnexinV/PI-staining based flow cytometry; format: functional; details: read-out: Activity; how it was run: as §1
[22] = test system: KOPN-8; test: Induction of apoptosis in human KOPN8 cells assessed as early apoptotic cells at 10 uM after 72 hrs by AnnexinV/PI-staining based flow cytometry; format: functional; how it was run: as §1
[23] = test system: KOPN-8; test: Induction of apoptosis in human KOPN8 cells assessed as late apoptotic cells at 10 uM after 72 hrs by AnnexinV/PI-staining based flow cytometry; format: functional; how it was run: as §1
[24] = test system: KOPN-8; test: Induction of apoptosis in human KOPN8 cells assessed as necrotic cells at 10 uM after 72 hrs by AnnexinV/PI-staining based flow cytometry; format: functional; how it was run: as §1
[25] = test system: KOPN-8; test: Induction of apoptosis in human KOPN8 cells assessed as viable cells at 10 uM after 168 hrs by AnnexinV/PI-staining based flow cytometry; format: functional; details: read-out: Activity; how it was run: as §1
[26] = test system: KOPN-8; test: Induction of apoptosis in human KOPN8 cells assessed as early apoptotic cells at 10 uM after 168 hrs by AnnexinV/PI-staining based flow cytometry; format: functional; how it was run: as §1
[27] = test system: KOPN-8; test: Induction of apoptosis in human KOPN8 cells assessed as late apoptotic cells at 10 uM after 168 hrs by AnnexinV/PI-staining based flow cytometry; format: functional; how it was run: as §1
[28] = test system: KOPN-8; test: Induction of apoptosis in human KOPN8 cells assessed as necrotic cells at 10 uM after 168 hrs by AnnexinV/PI-staining based flow cytometry; format: functional; how it was run: as §1
[29] = test system: KOPN-8; test: Induction of apoptosis in human KOPN8 cells assessed as increase in caspase 9 activity at 0.1 to 50 uM after 24 hrs by Caspase-glo reagent based microplate reader analysis relative to control; format: functional; details: dose microM 0.1-50
[30] = Tmax in C57BL/6 mouse at 10 mg/kg, sc by LC-MS analysis; format: ADME, organism-based; details: in vivo
How it was run: (§2)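 Mice individually weighed, then given a single SC dose of 10 mg/kg. Blood taken by retro-orbital bleeding at set time points. Plasma levels measured by triple-quadrupole LC/MS; plasma half-life derived from these levels.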

[31] = Cmax in C57BL/6 mouse at 10 mg/kg, sc by LC-MS analysis; format: ADME, organism-based; set-up: route subcutaneous, dose 10 mg/kg; details: in vivo; how it was run: as §2
[32] = Drug level in C57BL/6 mouse plasma at 10 mg/kg, sc after 30 mins by LC-MS analysis; format: ADME, organism-based; details: in vivo, 0.5 h; how it was run: as §2
[33] = test system: MDA-MB-361; test: Antitumor activity against sc dosed human MDA-MB-361 cells xenografted in BALB mouse administered up to 12 days by caliper analysis; format: functional, organism-based; details: dose mg/kg 10-20, time 12.0 day
How it was run: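 Tumor-bearing mice, subcutaneous engraftment model; compound given SC at 10 or 20 mg/kg in 2% Cremophor EL, 2×5 injections (10 doses total). Read-out is tumor growth delay in days, taken at a tumor volume of 500 mm3.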

[34] = test system: MCF7; test: Antiproliferative activity against human MCF7 cells assessed as growth inhibition after 48 hrs by PrestoBlue dye based fluorescence assay; format: functional, cell-based; details: MCF7, 48 h
[35] = test system: HepG2; test: Antiproliferative activity against human HepG2 cells assessed as growth inhibition after 48 hrs by PrestoBlue dye based fluorescence assay; format: functional, cell-based; details: HepG2, 48 h
[36] = test system: Hep 3B2; test: Antiproliferative activity against human Hep3B cells assessed as growth inhibition after 48 hrs by PrestoBlue dye based fluorescence assay; format: functional, cell-based
[37] = Antiproliferative activity against human CEMTL cells assessed as growth inhibition after 48 hrs by PrestoBlue dye based fluorescence assay; format: functional, cell-based; details: CEM-TL
[38] = test system: SK-MEL-28; test: Antiproliferative activity against human SK-MEL-28 cells assessed as growth inhibition after 48 hrs by PrestoBlue dye based fluorescence assay; format: functional, cell-based; details: SK-MEL-28, 48 h
[39] = test system: PANC-1; test: Antiproliferative activity against human PANC-1 cells assessed as growth inhibition after 48 hrs by PrestoBlue dye based fluorescence assay; format: functional, cell-based; details: PANC-1, 48 h
[40] = test system: LNCaP; test: Antiproliferative activity against human LNCAP cells assessed as growth inhibition after 48 hrs by PrestoBlue dye based fluorescence assay; format: functional, cell-based
[41] = test system: HCT-116; test: Antiproliferative activity against human HCT116 cells assessed as growth inhibition after 48 hrs by PrestoBlue dye based fluorescence assay; format: functional, cell-based; details: HCT-116, 48 h
[42] = test system: SW480; test: Antiproliferative activity against human SW480 cells assessed as growth inhibition after 48 hrs by PrestoBlue dye based fluorescence assay; format: functional, cell-based; details: SW480, 48 h
[43] = test system: FaDu; test: Antiproliferative activity against human FADU cells assessed as growth inhibition after 48 hrs by PrestoBlue dye based fluorescence assay; format: functional, cell-based
[44] = Antiproliferative activity against human UM-SCC-6 cells assessed as growth inhibition after 48 hrs by PrestoBlue dye based fluorescence assay; format: functional, cell-based; details: UM-SCC-6, 48 h

CCCCCCCCCCCCCCCCCCSCCNC(=O)[C@H](Cc1ccc(-c2ccccc2)cc1)NC(=O)[C@@H]1C[C@H](Oc2ccccc2)CN1C(=O)[C@@H](NC(=O)[C@H](C)NC)C(C)(C)C (H-[NMeA][Tle][Pro(cis-4-OPh)][Bip]-X1) showed an EC50 [1] of 320 nM, an EC50 [2] of 1700 nM and an EC50 [3] of 1000 nM. The EC50 [4] was 2000 nM, the EC50 [5] was 8700 nM and the EC50 [6] was 9500 nM. For the same compound, the EC50 [7] was 2900 nM, the EC50 [8] was 2200 nM and the EC50 [9] was 2000 nM. For the same compound, the EC50 [10] was 960 nM, the EC50 [11] was 1100 nM and the EC50 [12] was 2700 nM. For the same compound, the viability at 10 µM [13] was 71%, the Activity [14] was 1.67% and the Activity [15] was 20.3%. The Activity [16] was 7.06%, the viability at 10 µM [17] was 79.3% and the Activity [18] was 0.94%. The Activity [19] was 17.8%, the Activity [20] was 1.97% and the viability at 10 µM [21] was 74.9%. The Activity [22] was 1.27%, the Activity [23] was 22.4% and the Activity [24] was 1.41%. For the same compound, the viability at 10 µM [25] was 87.6%, the Activity [26] was 1.81% and the Activity [27] was 9.97%. The Activity [28] was 0.63%, the “fold change (FC)” value [29] was 1.5 and the Tmax [30] was 16 h. The Cmax [31] was 15.1265 µM, the Cp [32] was 7.5633 µM and the Activity [33] was “Dose-dependent effect”.

In the case of CCCCCCCCCCCCCCCCCCS(=O)(=O)CCNC(=O)[C@H](Cc1ccc(-c2ccccc2)cc1)NC(=O)[C@@H]1C[C@H](Oc2ccccc2)CN1C(=O)[C@@H](NC(=O)[C@H](C)NC)C(C)(C)C (H-[NMeA][Tle][Pro(cis-4-OPh)][Bip]-X2), the EC50 [34] is reported as 48200 nM, the EC50 [35] is reported as 2100 nM and the EC50 [36] is reported as 240 nM. The EC50 [37] was 14200 nM, the EC50 [38] was 11300 nM and the EC50 [39] was 4700 nM. It also gave an EC50 [40] of 10500 nM, an EC50 [8] of 2300 nM and an EC50 [41] of 1500 nM. It also gave an EC50 [42] of 25700 nM, an EC50 [43] of 640 nM and an EC50 [44] of 4800 nM. The EC50 [11] was 1100 nM.
